# HCT116 PTEN-null = PTEN-deleted cell growth suppression; viability, % at 10 µM; HCT116 PTEN-null viability, CellTiter-Glo, 60 h; hits give low values; hit rate 1.2% among 140,000; AID 827;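 active = viability at or below a set limit, 4 SD under the median of all tested compounds, cut at about 3.7% in these data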;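 note: PTEN knockout HCT116 line with beta catenin targeted HCT116 as companion control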
# H69AR growth 86K = growth inhibitors of human H69AR lung tumor cells. H69AR lung tumor viability, ATP luminescence, 72 h; hits give low values. viability, % at 10 µM. hit rate 6% among 85,000. AID 598;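 active = viability at or below 40%; inactive = viability above 40%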;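 note: multidrug resistant small cell line overexpressing MRP-1 efflux transporter; 100% = mean luminescence of untreated control wells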
# Calb biofilm kill = kills Candida albicans biofilms. C. albicans biofilm + clotrimazole, Alamar Blue. inhibition, % at 6 µM. AID 834. hit rate 0.14% among 85,000;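 active = inhibition above 20%; inactive = inhibition below 20%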;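 note: preformed 24 hr biofilms exposed to compound for 48 hr; 0% = biofilm without compound and 100% = blank killed by clotrimazole plus chlorhexidine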
# HCT116 bCat-KO = beta-catenin-lacking colon tumor cell growth suppression. hit rate 1.5% among 140,000. HCT116 beta-catenin knockout viability, CellTiter-Glo, 60 h; hits give low values. viability, % at 10 µM;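 active = viability at or under a set limit, the compound median less 4 SD, cut at about 6% in these data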;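 note: 0% = Hyamine 1622 control at 20 µM and 100% = untreated cell control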
# Fibroblast inh = blocks proliferation of human lung fibroblasts; viability, % at 10 µM; LL 47 human lung fibroblast viability, ATP luminescence; hits give low values; hit rate 1.1% among 85,000;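 active = viability at or below 50% in the single dose screen; inactive = viability above 50%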;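 note: compound exposure lasted 72 h before the ATP readout; 100% = median luminescence of untreated cell-only wells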
#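 Signal: luminescent ATP detection, CellTiter-Glo; assay system: LL 47 human lung fibroblasts; input: 1,150 cells/well; incubation: overnight cell rest, 72 h compound treatment at 37 °C; measure: % viability versus median cells-only luminescence; medium: IMEM growth medium with 15% fetal bovine serum; dosing: compound addition at 0.1% DMSO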
# HUVEC prolif 384 = blocks proliferation of human endothelial cells; HUVEC proliferation, CellTiter-Glo luminescence, 72 h; hits give low values; viability, % at 10 µM (by protocol); hit rate 1.1% among 86,000;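 active = viability at or below 30%; inactive = viability above 30%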;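 note: 100% = median luminescence of DMSO-only cell control wells on each plate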
# * marks the source's active call; other numbers are inactive results; / = no result given. This excerpt belongs to a sample that is enriched for hits.
SMILES,HCT116 PTEN-null,H69AR growth 86K,Calb biofilm kill,HCT116 bCat-KO,Fibroblast inh,HUVEC prolif 384
COc1ccc(Cn2cc3c(-c4ccc(F)cc4)nnc-3c3cc(OC)c(OC)cc32)cc1,2.1*,1.3*,2,1.8*,2.2*,2.3*
CCN(CC)S(=O)(=O)c1ccc(NC(=O)c2cccc3c2C(=O)N(CCOC)C3)cc1,100,/,/,95,/,/
c1ccc(CC2CCN(C3=Nc4cccc5cccc3c45)CC2)cc1,17,26*,8,21,77,7.2*
CCC1=NN(C(=O)Cc2ccc(OC)c(OC)c2)C(O)(C(F)(F)F)C1 (stereo not given),94,/,/,93,/,/
Cc1ccc(Cn2ccc(NC(=O)CCSc3nc(-c4ccco4)cc(C(F)(F)F)n3)n2)cc1,68,14*,3,57,96,55
CCNc1nnc(CSc2nc3ccccc3s2)s1,101,85,0,86,94,87
COCCN1Cc2cccc(C(=O)Nc3ccc(S(=O)(=O)N4CCCCCC4)cc3)c2C1=O,/,25*,1,/,79,47
Cc1ccc(-n2nc3cc(C)c(NC(=S)NC(=O)/C=C/c4ccco4)cc3n2)cc1,6,/,/,5.5*,/,/
Cc1cc(OCCOCCNC(C)C)cc(C)c1Cl,17,28*,1,5.6*,90,81
Cc1ccc(C)c(S(=O)(=O)N2CCC(c3nc4c(nnn4Cc4ccc(F)cc4)c(=O)[nH]3)CC2)c1,92,44,6,96,96,63
Cc1[nH]n(-c2ccccc2)c(=O)c1C=Nc1cccc2cccnc12,5,/,/,3.0*,/,/
Cc1ccc(C(=O)N2CCN(c3ncccn3)CC2)cc1S(=O)(=O)N1CCCCC1,99,/,/,100,/,/
COc1ccc2oc(C(=O)C3CC3)c(NC(=O)CCCN3C(=O)c4ccccc4C3=O)c2c1,/,31*,11,/,92,86
Cc1cc(NC(=O)CSc2nc3c(c(=O)n2-c2ccc(Cl)cc2)SCC3)no1,/,83,-6,/,93,85
O=C(O)c1ccccc1C(=O)N1CCN(c2cccc(Cl)c2)CC1,91,93,6,93,98,83
Cc1ccc(C)c(C(=O)Cn2ncc(Cl)c(Cl)c2=O)c1,1.3*,0.4*,3,1.8*,2.1*,2.2*
Cc1cc(N2CCCC2)nc(SCC(=O)c2ccccc2)n1,87,74,-3,89,96,101
Cc1cc(C)c(C)c(C(=O)CSc2nnc(-c3ccc4[nH]c(C)c(C)c4c3)o2)c1C,18,8.7*,4,23,44*,36
Cc1ccccc1-n1c(SCC(=O)NCc2cccs2)nc2ccccc2c1=O,82,/,/,88,/,/
Cc1nn(Cc2cccc(F)c2)c(C)c1NC(=O)c1c(Cl)cnn1C,88,/,/,95,/,/
CC(OC(=O)c1ccncc1)C(=O)Nc1cc(S(=O)(=O)N2CCCCC2)ccc1Cl (stereo not given),86,/,/,95,/,/
Cc1ccccc1Cc1c(C)nc2c(C(=O)NCc3ccco3)cnn2c1C,81,40*,0,85,106,92
O=[N+]([O-])c1ccc(COc2cccc(CNc3ccc(Br)cc3)c2)cc1,70,/,/,67,/,/
Cc1cc(N2CCC3(CC2)OCCO3)n2nc(C)c(-c3ccc(Cl)cc3)c2n1,/,37*,1,/,84,91
O=C1NC2(CCCC2)N=C1c1ccc(Cl)cc1,103,99,2,91,110,87
SMILES,HCT116 PTEN-null,H69AR growth 86K,Calb biofilm kill,HCT116 bCat-KO,Fibroblast inh,HUVEC prolif 384
COc1ccc(NC(=O)CSc2c3c(nc4ccccc24)CCCC3)c(OC)c1,11,/,/,5.9*,/,/
COc1ccc(Cl)cc1NC(=O)CCN1CCN(c2ccccc2C)CC1,80,/,/,84,/,/
Cc1cnc(NC(=O)c2cc3c(C)nn(-c4ccccc4)c3s2)s1,40,26*,6,61,62,64
Cc1ccc(NC(=O)Cn2nnc(-c3ccccc3NC(=O)c3cccs3)n2)cc1,3.4*,6.8*,2,4.0*,46*,19*
CCN(CC)C(=O)C[n+]1cccc(C(N)=O)c1,99,/,/,84,/,/
COc1cc(C)c(CNc2cccc(C)c2)cc1C,89,113,0,102,101,104
CC(NC(=O)Nc1nnc(C(F)(F)F)s1)(C(F)(F)F)C(F)(F)F,1.8*,6.2*,9,2.4*,28*,28*

# Screens as filed in PubChem BioAssay.
